Assay outcomes from PubChem BioAssay.
This is a sample that favours compounds with a hit; in the whole collection about 2.3% have one here.
LGR2 antag – blocks bursicon-induced cAMP signaling via Drosophila LGR2 | AID 720647 | inhibition, % at 9.99 µM | hit rate 0.35% among 380,000 | HEK293 LGR2, CRE-luciferase, bursicon-stimulated, 4 h;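 active = drop in luminescence signal, shown as inhibition above about 50% in the replicate tests, limit read from the data, passing the limit was not always enough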;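 note: agonist challenge used bursicon conditioned medium at about half maximal strength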
TWEAK Fn14 block – inhibitors of TWEAK-Fn14 interaction signaling. TWEAK-stimulated Fn14 reporter cells, luciferase luminescence, 8 h. inhibition, % at 10 µM. hit rate 2% among 360,000. AID 1159606; in the data active = inhibition above about 50%
Xi reactivation – activators of X-chromosome reactivation in mouse fibroblasts | XiGFP mouse fibroblasts, % GFP-positive cells imaging, 3 d; cells co-treated with 5-aza-dC sensitizer; scaled so ellipticine positive control = 100% | activation, % at 7.58 µM | hit rate 0.055% among 360,000 | AID 743238;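 active = mean normalized replicate activation at least 10% and every replicate at or above 10%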;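 note: 0% = median of on-plate neutral control wells and 100% = ellipticine 6 µM median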
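Assay system – SV40-immortalized XiGFP fibroblast cells, line 68-5-11 · Buffer or medium – DMEM supplemented with 5-aza-dC as sensitizing agent · Dosing – one concentration, pinned · Benchmarks – positive control ellipticine, 6 µM final · Times – 3 days compound exposure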
TROY signal inh – TROY signaling inhibition. Q293 LMP1-TROYcd NF-kB luciferase reporter, 4 h. hit rate 0.98% among 360,000. inhibition, % at 10 µM;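 active = compounds whose plate-normalised and pattern-corrected inhibition of the luciferase reporter signal at the single screening dose is 50% or more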
FN deposition inh – fibronectin deposition inhibition | inhibition, % at 12.6 µM | hit rate 0.086% among 350,000 | AH1F fibroblasts, Alexa488-fibronectin deposition fluorescence, overnight;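 active = mean inhibition across replicates of 30% or more, regardless of how many single replicates reach that level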;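 note: positive control wells lacked labelled fibronectin entirely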
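Measured by – fluorescence 485/525 nm · System – AH1F fibroblast monolayer, labelled fibronectin deposition · Amount – 10000 cells per well · Buffer or medium – serum-reduced DMEM (2% serum) · Doses – single dose, pinned · Also added – fluorescent fibronectin at 24 nM final · Schedule – 1 h cell attachment, overnight exposure to compound and label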
EWS-Fli inh – EWS/Fli transcriptional activity inhibition; A673 NR0B1-luciferase reporter, viability-normalised; inhibition, % at 12.6 µM; hit rate 0.67% among 350,000;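 active = mean inhibition of at least 50% after viability correction, with every replicate also passing that limit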;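 note: firefly luciferase signal divided by Alamar Blue viability fluorescence both relative to DMSO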
DNA binding – small molecule DNA binding by fluorescence polarization. shares compounds with EWS-Fli inh. salmon sperm DNA acridine orange fluorescence polarization. AC35, µM (titrated, usually from 68 µM), inactives show at the top dose activity change, negative = DNA binding. hit rate 2% among 640. AID 720586;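 active = fitted curve reaches a 35% signal fall AC35 below twice the sample's top valid tested dose, actives reach about 48 µM in these data; inactive = the rest, including activity in the rising direction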;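 note: lower polarization ratio signals compound binding to DNA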
An asterisk follows results filed as active.

Results for Cc1noc(C)c1NC(=O)N(C)C[C@@H]1Oc2ccc(NC(=O)Nc3ccccc3)cc2CC(=O)N([C@H](C)CO)C[C@@H]1C ?
LGR2 antag: -7; Xi reactivation: 0; FN deposition inh: -3; EWS-Fli inh: -3

What do the screens show for `COc1cccc(/C=C/C(=O)OCC(=O)c2c[nH]c3ccccc23)c1`?
LGR2 antag: -2; TWEAK Fn14 block: 15; Xi reactivation: 0; TROY signal inh: 12; FN deposition inh: -13; EWS-Fli inh: 10

Results for CCC(=O)N(C)C[C@@H]1Oc2cc(C#CC3CCCC3)ccc2S(=O)(=O)N([C@@H](C)CO)C[C@@H]1C ?
LGR2 antag: -8; Xi reactivation: 0; FN deposition inh: -9; EWS-Fli inh: 11

What do the screens show for `O=C1C2C(C(=O)N1/N=C/c1ccc([N+](=O)[O-])o1)C1C=CC2C12CC2` (stereo unspecified)?
LGR2 antag: 4; TWEAK Fn14 block: 49; Xi reactivation: 1; TROY signal inh: -16; FN deposition inh: 5

How did COc1ccc(S(=O)(=O)N(C)C[C@H]2Oc3ccc(NC(=O)Nc4ccc5c(c4)OCO5)cc3C(=O)N([C@@H](C)CO)C[C@H]2C)cc1 do in these assays?
LGR2 antag: -8; Xi reactivation: 0; FN deposition inh: -1; EWS-Fli inh: -5

What do the screens show for `CC(C)c1ccccc1NC(=O)COC(=O)CCN1C(=O)/C(=C\C=C\c2ccccc2)SC1=S`?
LGR2 antag: -3; TWEAK Fn14 block: 72*; Xi reactivation: 0; TROY signal inh: 35; FN deposition inh: -7; EWS-Fli inh: 62*; DNA binding: -10%

Results for O=C(/C=C/c1cc(Br)ccc1O)c1ccco1 ?
LGR2 antag: 27; TWEAK Fn14 block: 62*; Xi reactivation: 0; TROY signal inh: 33; FN deposition inh: 3; EWS-Fli inh: 59*; DNA binding: -17%

What do the screens show for `C=C1C(=O)O[C@H]2[C@H]1[C@H](OC(=O)/C(C)=C\C)C[C@]1(CO1)[C@@H]1[C@H](OC(C)=O)C=C(C)[C@]21O`?
LGR2 antag: 6; TWEAK Fn14 block: 16; Xi reactivation: 1; TROY signal inh: 11; FN deposition inh: -3; EWS-Fli inh: -3

How did COc1ccc(CNC(=O)C(=O)NCCC2CCCCN2S(=O)(=O)c2ccccc2)cc1 (stereo unspecified) do in these assays?
LGR2 antag: 10; TWEAK Fn14 block: -4; Xi reactivation: 0; TROY signal inh: 15; FN deposition inh: -1; EWS-Fli inh: 6

How did CN(C)c1ncnc2c1ccn2C1OC(CO)C(O)C1O (stereo unspecified) do in these assays?
LGR2 antag: 23; TWEAK Fn14 block: -15; Xi reactivation: 0; TROY signal inh: -58; FN deposition inh: 17; EWS-Fli inh: 63*; DNA binding: 14%

Results for O=c1c(Cl)cc(Cl)nn1-c1ccccc1 ?
LGR2 antag: -5; TWEAK Fn14 block: 37; Xi reactivation: 0; TROY signal inh: 3; FN deposition inh: 14; EWS-Fli inh: 64*; DNA binding: 1%

How did CNC[C@H]1OCCCC[C@@H](C)Oc2ccc(NC(=O)C3CCCCC3)cc2C(=O)N([C@@H](C)CO)C[C@H]1C do in these assays?
LGR2 antag: -15; Xi reactivation: -1; EWS-Fli inh: 2

How did CO[C@@H]1CN(C)C(=O)c2cc(NS(=O)(=O)c3ccccc3)ccc2OC[C@@H](C)N(Cc2ccccn2)C[C@H]1C do in these assays?
LGR2 antag: 20; Xi reactivation: -1; FN deposition inh: -5; EWS-Fli inh: 4

Results for C[C@@H]1CN([C@H](C)CO)C(=O)c2cc(N(C)C)ccc2O[C@H]1CN(C)Cc1ccc(C(=O)Nc2ccccc2N)cc1 ?
LGR2 antag: 8; Xi reactivation: 0; FN deposition inh: -8; EWS-Fli inh: 65*; DNA binding: 6%

How did CC=Cc1ccc2n(c1=O)C[C@H]1[C@H](CO)[C@@H](C(=O)NCC)[C@@H]2N1C(C)=O (mixture of isomers) do in these assays?
LGR2 antag: -14; Xi reactivation: 0; EWS-Fli inh: 29

Results for COCC(=O)N1C[C@H]2[C@@H](c3ccccc31)[C@@H](CO)N2C(=O)C1CCOCC1 ?
LGR2 antag: 10; Xi reactivation: 0; EWS-Fli inh: -4

How did C=C1C(=O)O[C@@H]2[C@H]1[C@@H](OC(=O)/C(C)=C/C)C/C(C)=C\C(=O)/C=C(\C)[C@@H]2O do in these assays?
LGR2 antag: 55*; TWEAK Fn14 block: 67*; Xi reactivation: 0; TROY signal inh: 29; FN deposition inh: 0; EWS-Fli inh: 73*; DNA binding: -6%

What do the screens show for `Cc1cc(-c2ccc(S(=O)(=O)N(C)c3ccc(C)c(C)c3)s2)on1`?
LGR2 antag: 18; TWEAK Fn14 block: 17; Xi reactivation: 0; TROY signal inh: 23; FN deposition inh: 13

What do the screens show for `Cc1c(Cl)cnc(NC(=O)COC(=O)c2ccc3ncsc3c2)c1Cl`?
LGR2 antag: 8; TWEAK Fn14 block: 24; Xi reactivation: 0; TROY signal inh: -10; FN deposition inh: 8; EWS-Fli inh: 62*; DNA binding: -12%

Results for C[C@H](CO)N1C[C@H](C)[C@H](CN(C)Cc2cncnc2)Oc2cc(C#CC3CC3)ccc2S1(=O)=O ?
LGR2 antag: -3; Xi reactivation: 0; EWS-Fli inh: 0

What do the screens show for `CCc1c(C(=O)NN2C(=O)C3CCCCC3C2=O)csc1C` (stereo unspecified)?
LGR2 antag: 22; TWEAK Fn14 block: -11; Xi reactivation: 0; TROY signal inh: -31; EWS-Fli inh: 65*; DNA binding: -2%

What do the screens show for `C[C@@H]1CN([C@H](C)CO)C(=O)c2cccc(N(C)C)c2O[C@@H]1CN(C)Cc1ccc(C(=O)Nc2ccccc2N)cc1`?
EWS-Fli inh: 56*; DNA binding: -3%

What do the screens show for `COc1ccccc1C#Cc1ccc([C@H]2[C@@H](CO)N3CCCCN(C(=O)C4CC4)C[C@@H]23)cc1`?
EWS-Fli inh: -12

How did Nc1cccc(C#Cc2ccc3c(=O)c4ccccc4oc3c2)c1 do in these assays?
TWEAK Fn14 block: 12; Xi reactivation: 0; TROY signal inh: 47; FN deposition inh: -7; EWS-Fli inh: -49

How did C[C@H](NC(=O)C[C@H]1CC[C@@H]2[C@H](COC[C@@H](O)CN2C(=O)Nc2cc(Cl)cc(Cl)c2)O1)c1ccccc1 do in these assays?
LGR2 antag: 7; Xi reactivation: 0; FN deposition inh: -12; EWS-Fli inh: 8
